# The list is a sample of the results.
# HKDC1 activator: HKDC1 (human) hexokinase activation. 340,000 compounds, 0.056% hits. activity change, negative = activation, % at 20 µM. recombinant HKDC1, G6PDH/diaphorase resazurin fluorescence; hits give low values. Q2TB90. AID 493187;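 active = activation of 40% or more at 20 µM, a change of -40% or lower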
# Target sequence (Q2TB90 whole entry, looked up): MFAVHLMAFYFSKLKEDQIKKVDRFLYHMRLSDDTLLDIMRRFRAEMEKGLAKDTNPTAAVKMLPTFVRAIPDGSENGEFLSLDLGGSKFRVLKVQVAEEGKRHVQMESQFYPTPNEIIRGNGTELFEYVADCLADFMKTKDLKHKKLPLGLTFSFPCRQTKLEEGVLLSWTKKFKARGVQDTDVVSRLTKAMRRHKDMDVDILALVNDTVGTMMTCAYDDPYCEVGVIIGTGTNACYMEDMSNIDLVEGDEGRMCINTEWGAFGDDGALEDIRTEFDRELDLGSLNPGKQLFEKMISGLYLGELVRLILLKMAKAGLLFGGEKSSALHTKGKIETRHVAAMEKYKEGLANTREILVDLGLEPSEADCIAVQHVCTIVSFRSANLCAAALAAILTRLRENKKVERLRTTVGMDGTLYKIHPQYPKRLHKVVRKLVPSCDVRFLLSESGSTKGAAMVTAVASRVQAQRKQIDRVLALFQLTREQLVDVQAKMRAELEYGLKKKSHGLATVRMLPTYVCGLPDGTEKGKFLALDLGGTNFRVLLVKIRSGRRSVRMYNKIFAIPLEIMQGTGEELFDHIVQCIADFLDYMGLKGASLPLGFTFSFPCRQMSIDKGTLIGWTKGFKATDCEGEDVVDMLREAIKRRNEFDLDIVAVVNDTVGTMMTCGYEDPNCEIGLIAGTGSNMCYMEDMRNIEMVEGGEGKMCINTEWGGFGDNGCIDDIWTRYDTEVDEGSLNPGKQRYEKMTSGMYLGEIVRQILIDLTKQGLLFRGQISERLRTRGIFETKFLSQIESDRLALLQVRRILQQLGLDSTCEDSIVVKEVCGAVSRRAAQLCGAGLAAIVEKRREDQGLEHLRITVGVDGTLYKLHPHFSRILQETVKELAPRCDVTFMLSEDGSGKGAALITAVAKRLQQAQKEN
#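 Signal: coupled resazurin-to-resorufin fluorescence, Ex 525/Em 613 nm. Test system: in-house human HKDC1 enzyme, G6PDH and diaphorase coupling enzymes. Quantity: HKDC1 5 µg/mL. Timing: 90 min reaction at room temperature, dark.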
# The depositor's hits bear a star.
SMILES,HKDC1 activator
Cc1ccc(/C=C/c2nc3sc(C(=O)O)c(C)c3c(=O)[nH]2)cc1[N+](=O)[O-],47
COC1=C(Br)C(=O)c2ncccc2C1=O,56
O=C(Nc1ccc2nc(-c3ccco3)c(-c3ccco3)nc2c1)NC1CC1,50
COC(=O)c1ccc(NCc2c(O)ccc(O)c2Br)cc1Cl,45
CCCC(=O)N1CCN(Cc2ccc3c(c2)OCO3)CC1,-57*
CC(NC1=CC(=O)c2cccnc2C1=O)C(O)c1ccccc1 (stereo not given),46
O=C(NCCC(=O)N1CCCC(C(F)(F)F)C1)c1ccc(Br)cc1 (stereo not given),36

# Screens deposited in PubChem BioAssay by Sanford-Burnham Center for Chemical Genomics.
